The values below come from ChEMBL document CHEMBL4371062, “Synthesis, biological evaluation and molecular docking study of 1,2,3-1H-triazoles having 4H-pyrano[2,3-d]pyrimidine as potential Mycobacterium tuberculosis protein tyrosine phosphatase B inhibitors” (Bioorg Med Chem Lett, 2019).

What is called IC50 is the concentration at which inhibition is half-maximal. Low values mean higher potency, high ones lower potency. The Ki is the dissociation constant of the complex between target and ligand, obtained from inhibition or displacement. Higher therefore signals lower affinity. Usually inhibition stands for how much of the control response was suppressed.

Each structure is given as a SMILES string. Values after ≈ are worked out from the molar mass of the structure shown. Active and inactive are the calls of the source. No cut-off for these calls is given here.

In test [1] the target is T1, Phosphotyrosine protein phosphatase (Mycobacterium tuberculosis, UniProt A0A045ISB3).
T1 sequence (A0A045ISB3 whole entry): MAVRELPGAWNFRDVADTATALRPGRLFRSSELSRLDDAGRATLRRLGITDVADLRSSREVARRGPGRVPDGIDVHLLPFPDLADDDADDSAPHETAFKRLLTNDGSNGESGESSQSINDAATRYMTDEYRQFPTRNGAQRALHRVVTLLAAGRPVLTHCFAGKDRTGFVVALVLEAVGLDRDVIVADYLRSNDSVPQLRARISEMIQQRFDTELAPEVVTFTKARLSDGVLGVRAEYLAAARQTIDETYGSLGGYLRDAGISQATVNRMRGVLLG
The experiment in a line: Inhibition of Mycobacterium tuberculosis PTPB using pNPP as substrate preincubated for 15 mins followed by substrate addition and measured after 2 to 6 mins. An outline of the steps: (§1)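 Recombinant M. tuberculosis PtpB, cloned, expressed and purified as previously described, assayed with p-nitrophenyl phosphate as substrate. IC50 is the mean of three independent experiments.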

Test [2] addresses T1, Phosphotyrosine protein phosphatase. In words: Competitive inhibition of Mycobacterium tuberculosis PTPB using varying levels of pNPP as substrate preincubated for 15 mins followed by substrate addition and measured after 2 to 6 mins by Lineweaver-burk plot analysis. In outline: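 Substrate pNPP was varied at fixed inhibitor levels of 0, 1, 1.5, 2, 3 and 4 µM, with p-nitrophenol release treated by Michaelis-Menten kinetics. Mechanism was judged from Lineweaver-Burk double-reciprocal plots (1/Vmax y-intercept, KMapp/Vmax slope, −1/KMapp x-intercept). Ki was derived from these plots.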

Test [3] deals with T2, Phosphotyrosine protein phosphatase (Mycobacterium tuberculosis) (UniProt A0A045ISB3).
T2 sequence (whole entry): T1 sequence (A0A045ISB3 whole entry)
In words: Ratio of IC50 for inhibition of Mycobacterium tuberculosis PTPB to Ki for competitive inhibition of Mycobacterium tuberculosis PTPB.

Test [4] addresses T2, Phosphotyrosine protein phosphatase (Mycobacterium tuberculosis). In words: Inhibition of Mycobacterium tuberculosis PTPB up to 100 uM using pNPP as substrate preincubated for 15 mins followed by substrate addition and measured after 2 to 6 mins. In outline:
as §1

For test [5], the system named is Mycobacterium tuberculosis. The experiment in a line: Antitubercular activity against Mycobacterium tuberculosis H37Rv at 100 ug/ml after 28 days by Lowensteine-Jensen method relative to control. In kind it is functional. The following applies: 672 h.
Test [6] relates to Plasmodium falciparum. In words: Antimalarial activity against synchronized ring stage of Plasmodium falciparum measured after 48 hrs. In kind it is functional, organism-based.
Test [7] can be described thus: Antioxidant activity assessed as ABTS radical scavenging activity by measuring trolox equivalent antioxidant capacity after 6 mins by UV/Vis spectrophotometric analysis. In kind it is functional.
Test [8] relates to Mycobacterium tuberculosis. In words: Antitubercular activity against Mycobacterium tuberculosis H37Rv assessed as reduction in relative light units at 5 ug/ml after 72 hrs by luciferase reporter phage assay relative to control. Format: functional.
For test [9], the system named is Mycobacterium tuberculosis. In words: Antitubercular activity against Mycobacterium tuberculosis H37Rv assessed as reduction in relative light units at 25 ug/ml after 72 hrs by luciferase reporter phage assay relative to control. Format: functional. On the technique in general: In a reporter assay the amount or activity of a reporter protein is the signal.

`CCOC(=O)C1=C(C)Oc2nc(C)n(Cc3cn([C@@H]4O[C@H](COC(C)=O)[C@@H](OC(C)=O)[C@H](OC(C)=O)[C@H]4OC(C)=O)nn3)c(=O)c2C1c1ccccc1Cl` (stereo not given in full) registered an IC50 in test [1] of 33.2 µM. The same measure, in the same setting: in the case of `CCOC(=O)C1=C(C)Oc2nc(C)n(Cc3cn([C@@H]4O[C@H](COC(C)=O)[C@@H](OC(C)=O)[C@H](OC(C)=O)[C@H]4OC(C)=O)nn3)c(=O)c2C1c1ccccc1[N+](=O)[O-]` (stereo not given in full) it was 35.1 µM; in that of `CCOC(=O)C1=C(C)Oc2nc(C)n(Cc3cn([C@@H]4O[C@H](COC(C)=O)[C@@H](OC(C)=O)[C@H](OC(C)=O)[C@H]4OC(C)=O)nn3)c(=O)c2C1c1ccc(OCC)c(O)c1` (stereo not given in full), 3.53 µM; in that of `CCOC(=O)C1=C(C)Oc2nc(C)n(Cc3cn([C@@H]4O[C@H](COC(C)=O)[C@@H](OC(C)=O)[C@H](OC(C)=O)[C@H]4OC(C)=O)nn3)c(=O)c2C1c1ccc(O)c(OC)c1` (stereo not given in full), 7.51 µM. Regarding `CCOC(=O)C1=C(C)Oc2nc(C)n(Cc3cn([C@@H]4O[C@H](COC(C)=O)[C@@H](OC(C)=O)[C@H](OC(C)=O)[C@H]4OC(C)=O)nn3)c(=O)c2C1c1ccc(Br)cc1` (stereo not given in full), the affinity in [2] corresponds to a Ki of 1.8 µM. Moreover, in test [3], the Ratio was determined as 1.23. In addition, the inhibition entry in test [4] was “inactive”. In the case of `CCOC(=O)C1=C(C)Oc2nc(C)n(Cc3cn([C@@H]4O[C@H](COC(C)=O)[C@@H](OC(C)=O)[C@H](OC(C)=O)[C@H]4OC(C)=O)nn3)c(=O)c2C1c1ccc(OC)cc1` (stereo not given in full), the midpoint of inhibition in test [1], the IC50, lay at 29 µM.

In [1], `CCOC(=O)C1=C(C)Oc2nc(C)n(Cc3cn([C@@H]4O[C@H](COC(C)=O)[C@@H](OC(C)=O)[C@H](OC(C)=O)[C@H]4OC(C)=O)nn3)c(=O)c2C1c1ccc(O)c(OCC)c1` (stereo not given in full) displayed an IC50 of 7.94 µM. Against the preceding compound, the IC50 is about 3.7-fold lower.

In test [2], `CCOC(=O)C1=C(C)Oc2nc(C)n(Cc3cn([C@@H]4O[C@H](COC(C)=O)[C@@H](OC(C)=O)[C@H](OC(C)=O)[C@H]4OC(C)=O)nn3)c(=O)c2C1c1ccc(C(C)C)cc1` (stereo not given in full) yielded an inhibition constant Ki of 1.1 µM. For the same compound, in test [3], the Ratio was 1.42. In test [4], the inhibition entry was “inactive”. As for `CCOC(=O)C1=C(N)Oc2[nH]c(=O)[nH]c(=O)c2C1c1c(C)nn(-c2ccccc2)c1-n1ccnc1` (stereo not given), in test [5], testing at 100 µg/mL gave an inhibition of 92%. The concentration for half-maximal inhibition (IC50) in [6] stood at 0.062 µg/mL (≈ 0.13 µM). On to `CCOC(=O)C1=C(C)Oc2nc(C)n(Cc3cn([C@@H]4O[C@H](COC(C)=O)[C@@H](OC(C)=O)[C@H](OC(C)=O)[C@H]4OC(C)=O)nn3)c(=O)c2C1c1cccc(Cl)c1` (stereo not given in full), for which half-maximal inhibition in test [1] (IC50) required 9.52 µM. Same read-out and setting: as for `CCOC(=O)C1=C(C)Oc2nc(C)n(Cc3cn([C@@H]4O[C@H](COC(C)=O)[C@@H](OC(C)=O)[C@H](OC(C)=O)[C@H]4OC(C)=O)nn3)c(=O)c2C1c1ccccc1O` (stereo not given in full), the figure is 29 µM; as for `CCOC(=O)C1=C(C)Oc2nc(C)n(Cc3cn([C@@H]4O[C@H](COC(C)=O)[C@@H](OC(C)=O)[C@H](OC(C)=O)[C@H]4OC(C)=O)nn3)c(=O)c2C1c1cccc(OC)c1` (stereo not given in full), 28.2 µM; as for `CCOC(=O)C1=C(C)Oc2nc(C)n(Cc3cn([C@@H]4O[C@H](COC(C)=O)[C@@H](OC(C)=O)[C@H](OC(C)=O)[C@H]4OC(C)=O)nn3)c(=O)c2C1c1cc(OC)c(O)c([N+](=O)[O-])c1` (stereo not given in full), 1.56 µM. Turning to `CCOC(=O)C1=C(N)Oc2[nH]c(=O)[nH]c(=O)c2C1[C@H](O)[C@@H](O)[C@H](O[C@H]1O[C@H](CO)[C@@H](O)[C@H](O)[C@H]1O)[C@H](O)CO` (stereo not given in full), in [7], the Activity was determined as 5.24 µM.

In [1], `CCOC(=O)C1=C(C)Oc2nc(C)n(Cc3cn([C@@H]4O[C@H](COC(C)=O)[C@@H](OC(C)=O)[C@H](OC(C)=O)[C@H]4OC(C)=O)nn3)c(=O)c2C1c1ccc(Cl)cc1` (stereo not given in full) returned a concentration for half-maximal inhibition (IC50) of 35.3 µM. `CCOC(=O)C1=C(C)Oc2nc(C)n(Cc3cn([C@@H]4O[C@H](COC(C)=O)[C@@H](OC(C)=O)[C@H](OC(C)=O)[C@H]4OC(C)=O)nn3)c(=O)c2C1c1ccc([N+](=O)[O-])cc1` (stereo not given in full) came in with an IC50 in [1] of 33 µM. Still for that read-out and setting: in the case of `CCOC(=O)C1=C(C)Oc2nc(C)n(Cc3cn([C@@H]4O[C@H](COC(C)=O)[C@@H](OC(C)=O)[C@H](OC(C)=O)[C@H]4OC(C)=O)nn3)c(=O)c2C1c1ccccc1OC` (stereo not given in full) it was 35 µM; in that of `CCOC(=O)C1=C(C)Oc2nc(C)n(Cc3cn([C@@H]4O[C@H](COC(C)=O)[C@@H](OC(C)=O)[C@H](OC(C)=O)[C@H]4OC(C)=O)nn3)c(=O)c2C1c1ccccc1` (stereo not given in full), 47 µM. Consider `CCOC(=O)C1=C(C)Oc2nc(C)n(Cc3cn([C@@H]4O[C@H](COC(C)=O)[C@@H](OC(C)=O)[C@H](OC(C)=O)[C@H]4OC(C)=O)nn3)c(=O)c2C1c1ccc(C)cc1` (stereo not given in full), for which, in test [2], the Ki was found to be 2.16 µM. In [3], the Ratio was determined as 1.63. The inhibition entry in test [4] was “inactive”. For `CCOC(=O)C1=C(C)Oc2nc(C)n(Cc3cn([C@@H]4O[C@H](COC(C)=O)[C@@H](OC(C)=O)[C@H](OC(C)=O)[C@H]4OC(C)=O)nn3)c(=O)c2C1c1cc(OC)cc(OC)c1` (stereo not given in full), the IC50 in test [1] came to 32.5 µM. Consider `CCOC(=O)C1=C(C)Oc2nc(C)n(Cc3cn([C@@H]4O[C@H](COC(C)=O)[C@@H](OC(C)=O)[C@H](OC(C)=O)[C@H]4OC(C)=O)nn3)c(=O)c2C1c1ccc(N(C)C)cc1` (stereo not given in full), for which half-maximal inhibition in [1] (IC50) was put at 32 µM. Consider `CC(=O)OC[C@H]1O[C@@H](OCc2cn(Cc3ccc4ccccc4n3)nn2)[C@H](OC(C)=O)[C@@H](OC(C)=O)[C@H]1OC(C)=O`, for which the inhibition at 5 µg/mL in test [8] turned out to be 76%. Moreover, the inhibition at 25 µg/mL in [9] amounted to 78%. The compound `CCOC(=O)C1=C(C)Oc2nc(C)n(Cc3cn([C@@H]4O[C@H](COC(C)=O)[C@@H](OC(C)=O)[C@H](OC(C)=O)[C@H]4OC(C)=O)nn3)c(=O)c2C1c1cccc(O)c1` (stereo not given in full) gave a half-inhibitory concentration (IC50) in test [1] of 35.9 µM.

For `CCOC(=O)C1=C(C)Oc2nc(C)n(Cc3cn([C@@H]4O[C@H](COC(C)=O)[C@@H](OC(C)=O)[C@H](OC(C)=O)[C@H]4OC(C)=O)nn3)c(=O)c2C1c1ccc(O)cc1` (stereo not given in full), in test [1], the IC50 came to 35.3 µM. In test [1], `CCOC(=O)C1=C(C)Oc2nc(C)n(Cc3cn([C@@H]4O[C@H](COC(C)=O)[C@@H](OC(C)=O)[C@H](OC(C)=O)[C@H]4OC(C)=O)nn3)c(=O)c2C1c1cc(OC)c(O)c(OC)c1` (stereo not given in full) registered a concentration for half-maximal inhibition (IC50) of 2.22 µM. In [1], `CCOC(=O)C1=C(C)Oc2nc(C)n(Cc3cn([C@@H]4O[C@H](COC(C)=O)[C@@H](OC(C)=O)[C@H](OC(C)=O)[C@H]4OC(C)=O)nn3)c(=O)c2C1c1cccc([N+](=O)[O-])c1` (stereo not given in full) gave an IC50 of 45 µM. `CCOC(=O)C1=C(C)Oc2nc(C)n(Cc3cn([C@@H]4O[C@H](COC(C)=O)[C@@H](OC(C)=O)[C@H](OC(C)=O)[C@H]4OC(C)=O)nn3)c(=O)c2C1c1ccc(Cl)cc1Cl` (stereo not given in full): the concentration for half-maximal inhibition (IC50) in test [1] is 44 µM.
